Measured values reported in ChEMBL document CHEMBL1132219, “Synthesis of novel phenserine-based-selective inhibitors of butyrylcholinesterase for Alzheimer's disease” (J Med Chem, 1999).

Legend:
[1] = molecular target: Acetylcholinesterase (Homo sapiens, UniProt P22303); assay: Ability to inhibit acetylcholinesterase (AChE), freshly prepared from human erythrocytes
Outline: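 AChE from freshly collected blood: erythrocytes washed five times in isotonic saline, lysed in 9 volumes of 0.1 M Na3PO4 pH 7.4 with 0.5% Triton-X, diluted to final 1:200. Compounds preincubated with enzyme 30 min at room temperature, then with substrate and DTNB 25 min at 37 °C, pH 8.0. Final range 0.3 nM–[…] in half-log steps. IC50 from logit-activity versus log concentration. Four runs.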

[2] = molecular target: T1, Cholinesterases; ACHE & BCHE (Homo sapiens) (UniProt P06276+P22303); assay: AChE selectivity = IC50(BChE) / IC50(AChE).; format: protein assay
[3] = molecular target: Cholinesterase (Homo sapiens, UniProt P06276); assay: Ability to inhibit butyrylcholinesterase (BChE), freshly prepared from human plasma; format: cell-free
[4] = molecular target: T1, Cholinesterases; ACHE & BCHE (Homo sapiens); assay: BChE selectivity = IC50(AChE) / IC50(BChE).; format: protein assay

Sequence of Acetylcholinesterase (P22303 whole entry): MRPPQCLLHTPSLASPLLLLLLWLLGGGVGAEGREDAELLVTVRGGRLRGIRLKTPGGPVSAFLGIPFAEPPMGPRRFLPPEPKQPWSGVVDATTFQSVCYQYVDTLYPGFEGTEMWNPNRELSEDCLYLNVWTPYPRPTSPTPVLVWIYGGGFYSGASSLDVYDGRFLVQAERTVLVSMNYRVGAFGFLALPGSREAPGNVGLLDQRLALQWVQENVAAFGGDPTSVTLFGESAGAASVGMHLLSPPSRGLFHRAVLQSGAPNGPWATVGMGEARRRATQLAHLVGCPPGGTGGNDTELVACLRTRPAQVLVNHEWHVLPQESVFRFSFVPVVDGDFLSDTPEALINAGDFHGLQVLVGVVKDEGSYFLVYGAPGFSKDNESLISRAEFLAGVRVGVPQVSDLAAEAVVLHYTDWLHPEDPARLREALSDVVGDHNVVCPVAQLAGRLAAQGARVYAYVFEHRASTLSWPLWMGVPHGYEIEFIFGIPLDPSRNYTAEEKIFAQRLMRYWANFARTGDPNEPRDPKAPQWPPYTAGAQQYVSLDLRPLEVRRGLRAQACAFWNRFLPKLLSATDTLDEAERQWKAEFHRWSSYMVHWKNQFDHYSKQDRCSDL
T1 sequence (P06276 whole entry, looked up): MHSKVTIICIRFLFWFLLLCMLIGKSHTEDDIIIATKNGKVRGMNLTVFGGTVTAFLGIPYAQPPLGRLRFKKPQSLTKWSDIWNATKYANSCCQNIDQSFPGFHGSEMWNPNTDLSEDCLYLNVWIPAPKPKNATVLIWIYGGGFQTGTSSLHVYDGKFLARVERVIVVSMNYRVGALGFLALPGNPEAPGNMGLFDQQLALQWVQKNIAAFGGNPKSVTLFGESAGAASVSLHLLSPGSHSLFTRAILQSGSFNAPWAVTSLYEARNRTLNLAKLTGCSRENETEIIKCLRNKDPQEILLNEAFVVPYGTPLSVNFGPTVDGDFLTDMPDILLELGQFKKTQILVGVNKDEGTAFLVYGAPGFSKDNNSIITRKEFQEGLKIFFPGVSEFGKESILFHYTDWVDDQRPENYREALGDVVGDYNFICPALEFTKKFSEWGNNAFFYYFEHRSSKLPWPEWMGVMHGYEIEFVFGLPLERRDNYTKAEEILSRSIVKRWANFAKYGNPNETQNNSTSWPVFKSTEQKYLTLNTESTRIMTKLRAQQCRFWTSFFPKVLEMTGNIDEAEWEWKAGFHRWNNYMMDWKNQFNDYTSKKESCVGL
T1 sequence (P22303 whole entry, looked up): as the sequence (P22303 whole entry) above
Sequence of Cholinesterase (P06276 whole entry): as the sequence (P06276 whole entry, looked up) above

SMILES | IC50 [1] [µM] | Selectivity [2] | IC50 [3] [µM] | Selectivity [4]
Cc1ccccc1NC(=O)Oc1ccc2c(c1)[C@]1(C)CCNC1N2 (some centres not stated) | 0.285 | 1 | 0.396 | 
CC(C)c1ccc(NC(=O)Oc2ccc3c(c2)[C@]2(C)CCN(C)C2N3)cc1 (some centres not stated) | 2.02 |  | 0.078 | 26
Cc1ccccc1NC(=O)Oc1ccc2c(c1)[C@]1(C)CCN(CCc3ccccc3)C1N2C (some centres not stated) | 0.55 | 3 | 1.79 | 
Cc1ccccc1NC(=O)Oc1ccc2c(c1)[C@]1(C)CCN(C)C1N2 (some centres not stated) | 0.04 | 36 | 1.43 | 
Cc1ccccc1NC(=O)Oc1ccc2c(c1)[C@]1(C)CCNC1N2C (some centres not stated) | 0.017 | 127 | 2.17 | 
CC(C)c1ccc(NC(=O)Oc2ccc3c(c2)[C@]2(C)CCN(C)C2N3Cc2ccccc2)cc1 (some centres not stated) | 13 |  | 0.085 | 152
Cc1ccccc1NC(=O)Oc1ccc2c(c1)[C@]1(C)CCN(C)C1N2C (some centres not stated) | 0.0103 |  |  | 
CC(C)c1ccc(NC(=O)Oc2ccc3c(c2)[C@]2(C)CCN(CCc4ccccc4)C2N3C)cc1 (some centres not stated) | > 30 |  | 0.006 | 
CN1CC[C@@]2(C)c3cc(OC(=O)Nc4ccccc4)ccc3N(C)C12 (some centres not stated) |  | 65 |  | 
CC(C)c1ccc(NC(=O)Oc2ccc3c(c2)[C@]2(C)CCNC2N3C)cc1 (some centres not stated) | 0.324 |  | 0.0083 | 39
Cc1ccccc1NC(=O)Oc1ccc2c(c1)[C@]1(C)CCN(C)C1N2Cc1ccccc1 (some centres not stated) | 0.1 | 6 | 0.6 | 
CC(C)c1ccc(NC(=O)Oc2ccc3c(c2)[C@]2(C)CCN(Cc4ccccc4)C2N3Cc2ccccc2)cc1 (some centres not stated) | > 30 |  | 0.132 | > 227
Cc1ccccc1NC(=O)Oc1ccc2c(c1)[C@]1(C)CCN(Cc3ccccc3)C1N2Cc1ccccc1 (some centres not stated) | 1.76 |  | 0.641 | 3
CC(C)c1ccc(NC(=O)Oc2ccc3c(c2)[C@]2(C)CCNC2N3)cc1 (some centres not stated) | 0.11 |  | 0.001 | 110
